These results are taken from ChEMBL document CHEMBL1149788, “Synthesis and biochemical evaluation of guanidino-alkyl-ribitol derivatives as nucleoside hydrolase inhibitors” (Eur J Med Chem, 2008).

The first experiment deals with T1, IAG-nucleoside hydrolase (Trypanosoma vivax, UniProt Q9GPQ4).
T1 sequence (Q9GPQ4 whole entry): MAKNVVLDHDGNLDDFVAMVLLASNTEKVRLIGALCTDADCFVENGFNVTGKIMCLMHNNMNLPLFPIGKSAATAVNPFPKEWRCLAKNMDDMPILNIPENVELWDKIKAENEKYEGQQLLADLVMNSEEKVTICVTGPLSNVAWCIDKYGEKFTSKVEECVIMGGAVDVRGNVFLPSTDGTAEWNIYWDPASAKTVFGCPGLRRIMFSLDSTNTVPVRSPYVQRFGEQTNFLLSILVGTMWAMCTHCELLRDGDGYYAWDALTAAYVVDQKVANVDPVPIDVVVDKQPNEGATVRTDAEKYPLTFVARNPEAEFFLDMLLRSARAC
The experiment is described as follows: Inhibition of Trypanosoma vivax IAG-nucleoside hydrolase expressed in Escherichia coli WK6. The gist of the method: (§1)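 His6-tagged enzyme purified by Ni-NTA then Superdex-200 gel filtration; concentration per monomer from ε280 47752 M⁻¹ cm⁻¹. Initial rates of hydrolysis of fixed p-nitrophenyl-β-D-ribofuranoside at ≥5 inhibitor concentrations, 50 mM phosphate pH 7.0, 35 °C. p-Nitrophenolate release read at 400 nm (ε 12 mM⁻¹ cm⁻¹). Ki from competitive-inhibition fit via Dixon plot (1/vi vs I).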
Take `OC[C@H]1NC[C@H](O)[C@@H]1O` [IMINORIBITOL]: the inhibitory constant (Ki) is 6.1 µM. This lies in the single-digit micromolar range.
The same measure, in the same setting: the figure for `N=C(N)Nc1ccc(CN2C[C@H](O)[C@H](O)[C@H]2CO)cc1` is 7 µM; for `N=C(N)c1ccc(CN2C[C@H](O)[C@H](O)[C@H]2CO)cc1` it is 6.7 µM; for `OCC1[C@@H](O)[C@@H](O)CN1Cc1ccccc1` (single isomer, unassigned) it is 59 µM.
Molecule `NC(=O)[C@@H]1O[C@H](CO)[C@H](O)[C@@H]1O` came in with a Ki of 4500 µM.
As for `NC(N)=NCCN1C[C@H](O)[C@H](O)[C@H]1CO`, the Ki was determined as 286 µM. This Ki is about 16-fold lower than that of the molecule before.
Molecule `C[N+](C)(C)C[C@@H]1O[C@H](CO)[C@@H](O)[C@H]1O` registered a Ki of 1280 µM.
As to `NC(N)=NC[C@@H]1O[C@H](CO)[C@@H](O)[C@H]1O`, the Ki was 545 µM.
As for `NC(N)=NCCC[C@@H]1O[C@H](CO)[C@@H](O)[C@H]1O`, the affinity corresponds to a Ki of 677 µM.
The molecule `N=C(N)NCCCN1C[C@H](O)[C@H](O)[C@H]1CO` returned a Ki of 40 µM.
As to `N=C(N)NCC[C@@H]1N[C@H](CO)[C@@H](O)[C@H]1O`, the Ki was found to be 18 µM.
As for `CC(C[C@@H]1O[C@H](CO)[C@@H](O)[C@H]1O)N=C(N)N` (some centres undefined), the inhibition constant (Ki) is 685 µM.
In turn, `NC(N)=NCC[C@@H]1O[C@H](CO)[C@@H](O)[C@H]1O` displayed a Ki of 309 µM.

A further experiment deals with T2, IAG-nucleoside hydrolase (Trypanosoma vivax) (UniProt Q9GPQ4).
T2 sequence (whole entry): T1 sequence (Q9GPQ4 whole entry)
The experiment in a line: Binding affinity to Trypanosoma vivax IAG-nucleoside hydrolase. The gist of the method: as §1
In the case of `O[C@@H]1[C@H](O)[C@H](O)CO[C@H]1O`, the Activity was found to be 148 mM.

By Ki is commonly meant the equilibrium dissociation constant of an inhibitor or competing ligand from its target. Higher therefore signals lower affinity.
